For data set [1], the target named is T1, recombinant Bauhinia forficata lectin (BfL) (Bauhinia forficata, UniProt P86993).
T1 sequence (P86993 1-233): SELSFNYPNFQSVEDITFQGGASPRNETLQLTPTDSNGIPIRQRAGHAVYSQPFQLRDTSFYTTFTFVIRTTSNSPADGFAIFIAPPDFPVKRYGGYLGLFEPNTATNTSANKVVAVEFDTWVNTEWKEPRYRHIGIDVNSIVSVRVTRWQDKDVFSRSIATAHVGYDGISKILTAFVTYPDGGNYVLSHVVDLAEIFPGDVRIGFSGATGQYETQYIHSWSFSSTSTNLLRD
The experiment in a line: glyco-antigen microarray binding of BfL, apparent Kd. To be noted: for RFUmax: carbohydrate array, maximum signal of the binding curve. Put shortly:
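His6-tagged lectin expressed in E. coli, refolded from inclusion bodies, and gel-filtered in 50 mM Hepes pH 7.5, 150 mM NaCl. Glycans on BSA or HSA (neoglycoproteins), some at high and low density. Arrays blocked overnight at 4 °C in 3% BSA TBS. Lectin dilutions in 1% BSA TBS with 2 mM CaCl2 and 0.05% Tween-20, duplicate wells, 2 h at 37 °C. Detected with anti-His then DyLight549 anti-mouse IgG. Fluorescence averaged, log2-transformed, apparent Kd fitted from binding curves.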

Another data set deals with T2, Ac-A-Tn(Thr)-S-G - 05.
T2 sequence (peptide, N-terminal acetyl; Tn (GalNAc α-linked) on the second residue (Thr)): ATSG
The experiment in a line: peptide or protein array.

The target in a further data set is T3, Ac-S-Ser(core 5)-S-G-18.
T3 sequence (peptide, N-terminal acetyl; core 5 (GalNAcα1-3GalNAcα1-) on the second residue (Ser)): SSSG
Kind of data set: peptide or protein array.

Another data set addresses T4, Ac-S-Thr(F1α)-S-G - 18.
T4 sequence (peptide, N-terminal acetyl; F1α (Galβ1-4GlcNAcβ1-6GalNAcα1-) on the second residue (Thr)): STSG
Kind of data set: peptide or protein array.

A further data set addresses T5, Ac-S-Tn(Ser)-S-G - 04.
T5 sequence (peptide, N-terminal acetyl; Tn (GalNAc α-linked) on the second residue (Ser)): SSSG
Kind of data set: peptide or protein array.

Another data set deals with T6, Ac-S-Tn(Ser)-S-G - 22.
T6 sequence (peptide, N-terminal acetyl; Tn (GalNAc α-linked) on the second residue (Ser)): SSSG
Kind of data set: peptide or protein array.

The target of the next data set is T7, Ac-S-Tn(Thr)-S-G - 04.
T7 sequence (peptide, N-terminal acetyl; Tn (GalNAc α-linked) on the second residue (Thr)): STSG
The experiment in a line: peptide or protein array.

Data set [2] concerns the target all forms of the Tn antigen (Tn glycopeptides, 55 array components). Kind of data set: peptide or protein array.
Data set [3] addresses ovine submaxillary mucin (ovine). Kind of data set: peptide or protein array.
Data set [4] deals with human cancer cell lines of the NCI-60 panel. The experiment in a line: NCI-60 Human Tumor Cell Lines Screen, One Dose Assay. The class given is cell-based. As to conditions: 1.85 μM. Put shortly: (§1)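 Recombinant His-tagged test lectin, refolded from E. coli inclusion bodies, was gel-filtered into 50 mM Hepes pH 7.5, 150 mM NaCl before use. NCI DTP ran a one-dose screen at 1.85 μM following its published protocols. Read-out was SRB colorimetric total protein in non-lysed cells. Growth percent is relative to drug-free medium, averaged over two experiments.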

Data set [5] relates to melanoma LOX IMVI cell line. Kind of data set: NCI-60 One Dose Assay. To be noted: 1.85 μM, SRB assay, 5% serum, average of two experiments. The class given is cell-based, human. Put shortly:
as §1

A short description of data set [6]: solubility of recombinant BfL. It is filed as physicochemical. Put shortly:
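Recombinant His6-tagged lectin was expressed in bacteria, recovered from inclusion bodies and refolded at 5 °C. It was then dialysed overnight against 50 mM Tris-HCl pH 7.5, 0.2 M NaCl, 1 mM CaCl2, and concentrated to 8-10 mg/ml at room temperature for storage at −80 °C. The preceding purification and refolding steps were run at 5 °C.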

Data set [7] has as its system MCF7 human breast cancer cell line. As to conditions: natural BfL from seeds; after 72 hours at 2.5 µM; cited from earlier work.
In another data set the test system is rabbit erythrocytes. As to conditions: natural BfL from seeds; cited from earlier work.
In data set [8] the test system is human erythrocytes originating from all blood types. As to conditions: natural BfL from seeds; cited from earlier work.
The test system of data set [9] is normal and several types of cancer cells. As to conditions: natural BfL from seeds; cited from earlier work.
Data set [10] concerns the target T8, recombinant Bauhinia forficata lectin (BfL-His6) (Bauhinia forficata, UniProt P86993 1-233).
T8 sequence: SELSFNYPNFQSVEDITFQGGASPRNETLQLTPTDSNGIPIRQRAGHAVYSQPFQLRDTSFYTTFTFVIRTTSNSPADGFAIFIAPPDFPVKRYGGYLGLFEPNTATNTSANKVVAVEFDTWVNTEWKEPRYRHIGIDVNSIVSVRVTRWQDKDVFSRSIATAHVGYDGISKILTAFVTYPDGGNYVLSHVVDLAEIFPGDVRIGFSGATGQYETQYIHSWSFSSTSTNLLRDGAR
Kind of data set: peptide or protein array.

Where no end group is shown, it is not given here. The star is where a group is joined. αGalNAc = CC(=O)N[C@@H]1[C@@H](O)[C@@H](O)[C@@H](CO)O[C@@H]1*

By solubility is commonly meant the concentration that dissolves in the medium under given conditions.

As to GalNAcβ1-4GlcNAcβ [LDN-Sp - 14], in [1], the “binding of BfL on glycan microarray (in words)” value (shortened to “binding of BfL”) is on record as “strong binding” and the RFUmax was 18291 RFU.
As to GalNAcβ1-3Galα1-3Galβ [iGb4], the “binding of BfL” value in [1] is “strong binding”.
With GalNAcα1-3(Fucα1-2)Gal [BG-A -19], the RFUmax in data set [1] was determined as 15700 RFU.
“GalNAcα1-3GalNAcβ1-3Galα1-4Galβ [Forssman Tetra-BSA - 13]”: in data set [1], the “binding of BfL” value was “strong binding” and the RFUmax worked out at 18518 RFU.
Turning to “Galβ1-4GlcNAcβ1-6GalNAcα1-Thr (Ac-ST(Galβ1‑4GlcNAcβ1‑6GalNAcα1)SG; also: on BSA or HSA carrier) [Ac-S-Thr(F1α)-S-G - 18]”, the RFUmax in [1] was found to be 17214 RFU.
On the same count and under the same terms, to “AzHex-P-D-Tn(Thr)-R-P-NH2-07: Tn glycopeptide on BSA or HSA, array component (AzHex-PDT(αGalNAc)RP-NH2; also: on BSA or HSA carrier)” belongs 15559 RFU.
Turning to GalNAcα1-3Gal [GalNAcα1-3Gal - 17], in data set [1], the “binding of BfL” value is “strong binding” and the RFUmax was determined as 17826 RFU.
Turning to “GalNAcβ1-3Galα1-4Galβ1-4GlcNAcβ [Gb4 - 09]”, in data set [1], the “binding of BfL” value is listed as “strong binding” and the RFUmax is reported as 14003 RFU. Further, the Kd in data set [1] (read-out: App Kd, apparent Kd, multivalent avidity on carbohydrate array) was 0.68 nM.
For “GalNAcα1-3GalNAcα1-Ser (Ac-SSSG; not fully specified (residue 2); also: on BSA or HSA carrier) [Ac-S-Ser(core 5)-S-G-18]”, in data set [1], the “binding of BfL” value is on record as “good binder” and the RFUmax was found to be 18580 RFU.
On to “-G-V-T-S-A-P-D-T-R-P-A-P-G-S- Tn(Thr)-A-P-P-A (GVTSAPDTRPAPGST(αGalNAc)APPA; also: conjugated to albumin carrier (BSA or HSA)) [Muc1-Tn15]”, for which the RFUmax in [1] turned out to be 17917 RFU.
For the molecule GalNAcβ1-4Galβ [GA2di - 37], in data set [1], the “binding of BfL” value is reported as “strong binding” and the RFUmax is 17241 RFU.
In the same order, the values of GalNAcα1-6Galβ [GalNAcα1-6Galβ - 22] are “strong binding” and 19055 RFU.
With “Ac-S-Tn(Ser)-V-G-13: Tn glycopeptide on BSA or HSA, array component (Ac-SS(αGalNAc)VG; also: on BSA or HSA carrier)”, in data set [1], the RFUmax came to 17255 RFU.

B1: recombinant Bauhinia forficata lectin (BfL-His6) (natural protein)
chain: SELSFNYPNFQSVEDITFQGGASPRNETLQLTPTDSNGIPIRQRAGHAVYSQPFQLRDTSFYTTFTFVIRTTSNSPADGFAIFIAPPDFPVKRYGGYLGLFEPNTATNTSANKVVAVEFDTWVNTEWKEPRYRHIGIDVNSIVSVRVTRWQDKDVFSRSIATAHVGYDGISKILTAFVTYPDGGNYVLSHVVDLAEIFPGDVRIGFSGATGQYETQYIHSWSFSSTSTNLLRDGAR
On to B1, for which the Kd was found to be 0.63 nM in the data set with Ac-A-Tn(Thr)-S-G - 05; 1.02 nM in the data set with Ac-S-Ser(core 5)-S-G-18; 2.51 nM with Ac-S-Thr(F1α)-S-G - 18; 0.75 nM in the data set with Ac-S-Tn(Ser)-S-G - 04; 0.65 nM with Ac-S-Tn(Ser)-S-G - 22; 0.71 nM with Ac-S-Tn(Thr)-S-G - 04. The Kd in data set [2] was 0.4 to 1.2 nM; in data set [3], 10.7 nM.

B2: BfL: recombinant Bauhinia forficata lectin expressed in E. coli and refolded, non-glycosylated, C-terminal His6 tag, dimeric (protein)
chain: SELSFNYPNFQSVEDITFQGGASPRNETLQLTPTDSNGIPIRQRAGHAVYSQPFQLRDTSFYTTFTFVIRTTSNSPADGFAIFIAPPDFPVKRYGGYLGLFEPNTATNTSANKVVAVEFDTWVNTEWKEPRYRHIGIDVNSIVSVRVTRWQDKDVFSRSIATAHVGYDGISKILTAFVTYPDGGNYVLSHVVDLAEIFPGDVRIGFSGATGQYETQYIHSWSFSSTSTNLLRDGAR
modifications: left off: His6, C-terminal, kept
Turning to B2, the cytotoxic effects entry in data set [4] was “No cytotoxic effects”. For the same molecule, the “growth inhibition, strong effect, five cell lines” value in data set [4] (observed for five cell lines of different cancers) is over 50%. The “cell lines not inhibited” value in data set [4] (share of the cell lines of the panel) is “About 50%”. The growth inhibition result in data set [5] is on record as “over 95%”. Moreover, in data set [6] (5 °C, compared with room temperature), the “solubility (in words)” value is given as “decreases”. For the same molecule, in data set [6] (room temperature), the solubility is 8000 to 10000 µg/mL. The inhibition of viability in [7] was 35%. The “concentration that agglutinates erythrocytes” value (in the data set with rabbit erythrocytes; in data set [8]) was at least 1 µg/mL in each case. In addition, the “cytotoxicity (in words)” value in [9] is given as “non-cytotoxic”.
Turning to Ac-APGST(αGalNAc)APPAG [Ac-A-P-G-S-Tn(Thr)-A-P-P-A-G-03], the Kd in data set [10] was found to be 0.65 nM.
For AzHex-PDT(αGalNAc)RP-NH2 [AzHex-P-D-Tn(Thr)-R-P-NH2-07], the Kd in data set [10] worked out at 1.25 nM.

The values above are taken from publication PMC6257985 (The FEBS journal, 2017).
